ChEMBL document CHEMBL1151431, “Role of lon, an ATP-dependent protease homolog, in resistance of Pseudomonas aeruginosa to ciprofloxacin” (2007)
Values after ≈ are worked out from the molar mass of the structure shown. Active and inactive are the calls of the source. The rule behind the calls is not given here.

Columns and labels:
Pseudomonas aeruginosa [1] = experiment: Antibacterial activity against 69_C12 allele containing Pseudomonas aeruginosa PAO1 H1109 mutant strain with recA::lux mutation after 24 hrs by broth microdilution technique; format: functional
Outline: (§1)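 Broth microdilution MIC with P. aeruginosa PAO1 H103 (wild type), Tn5-lux insertion mutants or complemented strain. Overnight LB cultures grown at 37°C with agitation, diluted 1:1,000 in LB. Antimicrobials made fresh daily. Growth scored after 24 h at 37°C. Four independent repeats; mode reported.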

Pseudomonas aeruginosa [2] = experiment: Antibacterial activity against 31_C9 allele containing Pseudomonas aeruginosa PAO1 H1104 mutant strain with lon::lux mutation after 24 hrs by broth microdilution technique; format: functional; outline: as §1
Pseudomonas aeruginosa [3] = experiment: Antibacterial activity against 31_C9 allele containing Pseudomonas aeruginosa PAO1 H1104 mutant strain with lon::lux mutation assessed as fold decrease in MIC after 24 hrs by broth microdilution technique relative to wild type; format: functional; outline: as §1
Pseudomonas aeruginosa [4] = experiment: Antibacterial activity against wild type Pseudomonas aeruginosa PAO1 H103 after 24 hrs by broth microdilution technique; format: functional; outline: as §1
Pseudomonas aeruginosa [5] = experiment: Antibacterial activity against 74_D9 allele containing Pseudomonas aeruginosa PAO1 H1105 mutant strain with lon::lux mutation after 24 hrs by broth microdilution technique; format: functional; outline: as §1
Pseudomonas aeruginosa [6] = experiment: Effect on morphological change in Pseudomonas aeruginosa PAO1 H1105 assessed as elongation in cell length at 0.03 ug/ml by Grams staining-based light microscopy; format: functional, organism-based
Pseudomonas aeruginosa [7] = experiment: Antibacterial activity against 75_F11 allele containing Pseudomonas aeruginosa PAO1 H1136 mutant strain with PA5455::lux mutation after 24 hrs by broth microdilution technique; format: functional; outline: as §1
Pseudomonas aeruginosa [8] = experiment: Antibacterial activity against 16_G12 allele containing Pseudomonas aeruginosa PAO1 H1125 mutant strain with recG::lux mutation after 24 hrs by broth microdilution technique; format: functional; outline: as §1
Pseudomonas aeruginosa [9] = experiment: Antibacterial activity against 24_A2 allele containing Pseudomonas aeruginosa PAO1 H1106 mutant strain with lon::lux mutation after 24 hrs by broth microdilution technique; format: functional; outline: as §1
Pseudomonas aeruginosa [10] = experiment: Antibacterial activity against 70_H3 allele containing Pseudomonas aeruginosa PAO1 H1129 mutant strain with rnt::lux mutation after 24 hrs by broth microdilution technique; format: functional; outline: as §1
Pseudomonas aeruginosa [11] = experiment: Antimicrobial activity in 0.01 ug/ml pretreated Pseudomonas aeruginosa PAO1 H103 at 2 times MIC after overnight incubation by adaptive resistance assay; format: functional, organism-based
Outline: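 Modified time-kill with PAO1 H103 grown to mid-log (OD600 0.5–0.6) in LB at 37°C with or without ciprofloxacin 0.01 or 0.03 µg/ml. Cells were pelleted, washed in prewarmed PBS pH 7.4, resuspended in prewarmed LB with ciprofloxacin 0.2 µg/ml (2× MIC) and shaken at 37°C. Samples taken every 15–20 min for 2 h and plated on LB agar for overnight CFU counts at 37°C. Four independent experiments.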

Pseudomonas aeruginosa [12] = experiment: Effect on morphological change in Pseudomonas aeruginosa PAO1 H1105/lon+ assessed as elongation in cell length at 0.03 ug/ml by Grams staining-based light microscopy
Pseudomonas aeruginosa [13] = experiment: Increase in lon gene expression in Pseudomonas aeruginosa PAO1 H1105 mutant strain with lon::lux mutation assessed as incese in lon::lux fusion at 0.3 times MIC by luminescence assay relative to control; format: functional, organism-based
Pseudomonas aeruginosa [14] = experiment: Antibacterial activity against Pseudomonas aeruginosa PAO1 H1105/lon+c mutant strain with lon::lux/lon+ mutation after 24 hrs by broth microdilution technique; format: functional; outline: as §1
Pseudomonas aeruginosa [15] = experiment: Antibacterial activity against 24_A2 allele containing Pseudomonas aeruginosa PAO1 H1106 mutant strain with lon::lux mutation assessed as fold decrease in MIC after 24 hrs by broth microdilution technique relative to wild type; format: functional; outline: as §1
Pseudomonas aeruginosa [16] = experiment: Antibacterial activity against 6_G1 allele containing Pseudomonas aeruginosa PAO1 H1121 mutant strain with PA4961::lux mutation after 24 hrs by broth microdilution technique; format: functional; outline: as §1
Pseudomonas aeruginosa [17] = experiment: Antibacterial activity against 63_H5 allele containing Pseudomonas aeruginosa PAO1 H1133 mutant strain with nfxB::lux mutation after 24 hrs by broth microdilution technique; format: functional; outline: as §1
Pseudomonas aeruginosa [18] = experiment: Antibacterial activity against 74_D9 allele containing Pseudomonas aeruginosa PAO1 H1105 mutant strain with lon::lux mutation assessed as fold decrease in MIC after 24 hrs by broth microdilution technique relative to wild type; format: functional; outline: as §1
Pseudomonas aeruginosa [19] = experiment: Antibacterial activity against Pseudomonas aeruginosa PAO1 H1105/lon+ mutant strain with lon::lux mutation assessed as fold decrease in MIC after 24 hrs by broth microdilution technique relative to wild type; format: functional; outline: as §1
Pseudomonas aeruginosa [20] = experiment: Antibacterial activity against 53_F11 allele containing Pseudomonas aeruginosa PAO1 H1124 mutant strain with PA5279::lux mutation after 24 hrs by broth microdilution technique; format: functional; outline: as §1
Pseudomonas aeruginosa [21] = experiment: Effect on morphological change in Pseudomonas aeruginosa PAO1 H1105/lon+ assessed as restoration of cell division at 0.03 ug/ml by Grams staining-based light microscopy
Pseudomonas aeruginosa [22] = experiment: Drug resistance in Pseudomonas aeruginosa PAO1 H1105 assessed as survivality at 0.0075 ug/ml after overnight incubation by adaptive resistance assay; format: functional, organism-based

Molecule | MIC (Pseudomonas aeruginosa [1]; PAO1 H1109, 24 h) [µg/mL] | MIC (Pseudomonas aeruginosa [2]; PAO1 H1104, 24 h) [µg/mL] | fold change (FC) (Pseudomonas aeruginosa [3]) | MIC (Pseudomonas aeruginosa [4]; PAO1 H103, 24 h) [µg/mL] | MIC (Pseudomonas aeruginosa [5]; PAO1 H1105, 24 h) [µg/mL] | MIC (Pseudomonas aeruginosa [7]; PAO1 H1136, 24 h) [µg/mL] | MIC (Pseudomonas aeruginosa [8]; PAO1 H1125, 24 h) [µg/mL] | MIC (Pseudomonas aeruginosa [9]; PAO1 H1106, 24 h) [µg/mL] | MIC (Pseudomonas aeruginosa [10]; PAO1 H1129, 24 h) [µg/mL] | MIC (Pseudomonas aeruginosa [14]) [µg/mL] | fold change (FC) (Pseudomonas aeruginosa [15]) | MIC (Pseudomonas aeruginosa [16]; PAO1 H1121, 24 h) [µg/mL] | MIC (Pseudomonas aeruginosa [17]; PAO1 H1133, 24 h) [µg/mL] | fold change (FC) (Pseudomonas aeruginosa [18]) | fold change (FC) (Pseudomonas aeruginosa [19]) | MIC (Pseudomonas aeruginosa [20]; PAO1 H1124, 24 h) [µg/mL] | other results
O=C(O)c1cn(C2CC2)c2cc(N3CCNCC3)c(F)cc2c1=O [CIPROFLOXACIN] | 0.05 (≈ 0.151 µM) | 0.025 (≈ 0.0754 µM) | 4 | 0.1 (≈ 0.302 µM) | 0.025 (≈ 0.0754 µM) | 0.4 (≈ 1.21 µM) | 0.025 | 0.025 (≈ 0.0754 µM) | 0.4 (≈ 1.21 µM) | 0.1 (≈ 0.302 µM) | 4 | 0.05 (≈ 0.151 µM) | 0.8 (≈ 2.41 µM) | 4 | 1 | 0.05 (≈ 0.151 µM) | Activity (Pseudomonas aeruginosa [6]): inactive; Activity (Pseudomonas aeruginosa [11]): inactive; Activity (Pseudomonas aeruginosa [12]): inactive; Activity (Pseudomonas aeruginosa [13]): Active; Activity (Pseudomonas aeruginosa [21]): Active; Activity (Pseudomonas aeruginosa [22]): inactive
C[C@@H](O)[C@H]1C(=O)N2C(C(=O)O)=C(SCCNC=N)C[C@H]12 [IMIPENEM ANHYDROUS] | 1 (≈ 3.34 µM) | 1 (≈ 3.34 µM) |  | 1 (≈ 3.34 µM) | 1 (≈ 3.34 µM) | 1 (≈ 3.34 µM) | 1 | 1 (≈ 3.34 µM) | 1 (≈ 3.34 µM) | 1 (≈ 3.34 µM) |  | 1 (≈ 3.34 µM) | 1 (≈ 3.34 µM) |  |  | 1 (≈ 3.34 µM) | 
CCn1cc(C(=O)O)c(=O)c2ccc(C)nc21 [NALIDIXIC ACID] | 256 (≈ 1100 µM) | 128 (≈ 551 µM) | 2 | 256 (≈ 1100 µM) | 128 (≈ 551 µM) | 512 (≈ 2200 µM) | 128 | 128 (≈ 551 µM) | 512 (≈ 2200 µM) | 256 (≈ 1100 µM) | 2 | 128 (≈ 551 µM) | 512 (≈ 2200 µM) | 2 | 1 | 128 (≈ 551 µM) | 
CCn1cc(C(=O)O)c(=O)c2cc(F)c(N3CCNCC3)cc21 [NORFLOXACIN] | 0.075 (≈ 0.235 µM) | 0.15 (≈ 0.47 µM) | 2 | 0.3 (≈ 0.939 µM) | 0.075 (≈ 0.235 µM) | > 0.6 | 0.15 | 0.15 (≈ 0.47 µM) | > 0.6 | 0.3 (≈ 0.939 µM) | 2 | 0.075 (≈ 0.235 µM) | > 0.6 | 4 | 1 | 0.15 (≈ 0.47 µM) | 
GENTAMICIN |  |  |  |  |  |  |  |  |  |  |  |  |  |  |  |  | MIC (Pseudomonas aeruginosa [1]): 2 µg/mL; MIC (Pseudomonas aeruginosa [2]): 2 µg/mL; MIC (Pseudomonas aeruginosa [4]): 2 µg/mL; MIC (Pseudomonas aeruginosa [5]): 2 µg/mL; MIC (Pseudomonas aeruginosa [7]): 2 µg/mL; MIC (Pseudomonas aeruginosa [8]): 2 µM; MIC (Pseudomonas aeruginosa [9]): 2 µg/mL; MIC (Pseudomonas aeruginosa [10]): 2 µg/mL; MIC (Pseudomonas aeruginosa [16]): 2 µg/mL; MIC (Pseudomonas aeruginosa [17]): 2 µg/mL; MIC (Pseudomonas aeruginosa [20]): 2 µg/mL
